Test results taken from ChEMBL document CHEMBL4177756, “Small Molecule Neuropilin-1 Antagonists Combine Antiangiogenic and Antitumor Activity with Immune Modulation through Reduction of Transforming Growth Factor Beta (TGFβ) Production in Regulatory T-Cells” (J Med Chem, 2018).
Positions of bridges follow the written chain, without caps; N, C: chain ends. Residues, ends and D or L forms follow the SMILES beside them. *: point of attachment. Octanoyl = CCCCCCCC(=O)*

Key:
Neuropilin-1 [1] = molecular target: T1, Neuropilin-1 (Homo sapiens, UniProt O14786); assay: Binding affinity to N-terminal His6-tagged recombinant human NRP1-b1 domain expressed in Escherichia coli Rosetta Gami 2 (DE3) pLysS cells by SPR method
T1 sequence (O14786 whole entry, the tested form may be a part): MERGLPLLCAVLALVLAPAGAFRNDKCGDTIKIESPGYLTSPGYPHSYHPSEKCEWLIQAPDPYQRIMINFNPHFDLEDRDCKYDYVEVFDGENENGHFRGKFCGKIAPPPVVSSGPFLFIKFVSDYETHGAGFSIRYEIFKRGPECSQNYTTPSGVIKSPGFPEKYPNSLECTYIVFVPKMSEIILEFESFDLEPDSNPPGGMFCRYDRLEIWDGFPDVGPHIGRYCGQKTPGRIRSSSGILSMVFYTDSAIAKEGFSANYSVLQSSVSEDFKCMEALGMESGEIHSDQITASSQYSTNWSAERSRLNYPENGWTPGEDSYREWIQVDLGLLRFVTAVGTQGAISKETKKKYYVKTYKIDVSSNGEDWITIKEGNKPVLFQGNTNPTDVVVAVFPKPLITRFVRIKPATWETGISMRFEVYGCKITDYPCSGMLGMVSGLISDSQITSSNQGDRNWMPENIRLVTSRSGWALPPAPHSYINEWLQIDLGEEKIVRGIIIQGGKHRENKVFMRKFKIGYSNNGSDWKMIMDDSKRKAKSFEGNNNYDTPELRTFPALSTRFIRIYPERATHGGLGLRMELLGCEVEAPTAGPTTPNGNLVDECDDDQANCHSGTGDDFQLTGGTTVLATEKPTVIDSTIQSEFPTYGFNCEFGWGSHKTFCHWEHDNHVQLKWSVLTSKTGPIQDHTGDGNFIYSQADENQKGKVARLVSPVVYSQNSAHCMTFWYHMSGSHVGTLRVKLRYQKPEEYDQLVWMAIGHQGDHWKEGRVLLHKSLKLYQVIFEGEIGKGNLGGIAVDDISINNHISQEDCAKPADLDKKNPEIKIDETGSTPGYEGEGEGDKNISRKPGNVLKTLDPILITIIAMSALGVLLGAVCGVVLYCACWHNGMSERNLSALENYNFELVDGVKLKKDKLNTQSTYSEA
Outline: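 Human NRP1-b1 (residues 273–427, His6-tagged) was amine-coupled to a CM5 chip at high and low density; an unmodified spot served as reference. Runs were at 25 °C in PBS with 0.05% P20 and 3% DMSO. Compound was tested as 2-fold dilutions from 16 µM to 31 nM with 60 s injections. KD was taken from steady-state responses, DMSO-corrected; mean ± SD of the two surfaces.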

in vivo = details: mouse, iv, 2.5 mg/kg
Neuropilin-1 [2] = molecular target: T1, Neuropilin-1; assay: Binding affinity to recombinant human NRP1 extracellular domain by SPR method
[3] = Half life in human plasma at 10 uM by MS/MS analysis; type: ADME, cell-free

| SMILES | Kd (Neuropilin-1 [1]) [nM] | also measured |
| --- | --- | --- |
| N=C(N)NCCC[C@H](NC(=O)c1sccc1NS(=O)(=O)c1cc(-c2cccc(CN3CCCCC3)c2)cc2c1OCC2)C(=O)O | 1170 | – |
| N=C(N)NCCC[C@H](NC(=O)c1sccc1NS(=O)(=O)c1cc(-c2ccc3c(c2)CNC3)cc2c1OCC2)C(=O)O | 2170 | – |
| CNC(=O)C1CCN(Cc2ccccc2-c2cc3c(c(S(=O)(=O)Nc4ccsc4C(=O)N[C@@H](CCCNC(=N)N)C(=O)O)c2)OCC3)CC1 | 3020 | – |
| N=C(N)NCCC[C@H](NC(=O)c1sccc1NS(=O)(=O)c1cc(-c2ccccc2CN2CCCCC2)cc2c1OCC2)C(=O)O | 2280 | – |
| N=C(N)NCCC[C@H](NC(=O)c1sccc1NS(=O)(=O)c1cc(-c2ccccc2CN2CCC(N3CCOCC3)CC2)cc2c1OCC2)C(=O)O | 1500 | – |
| N=C(N)NCCC[C@H](NC(=O)c1sccc1NS(=O)(=O)c1cccc2nsnc12)C(=O)O | – | half-life (in vivo): 30 min |
| N=C(N)NCCC[C@H](NC(=O)c1sccc1NS(=O)(=O)c1cc(-c2cccc(CN)c2)cc2c1OCC2)C(=O)O | 2440 | – |
| N=C(N)NCCC[C@H](NC(=O)c1sccc1NS(=O)(=O)c1cc(-c2cccc(CN3CCOCC3)c2)cc2c1OCC2)C(=O)O | 3760 | – |
| N=C(N)NCCC[C@H](NC(=O)c1sccc1NS(=O)(=O)c1cc(-c2cccc3c2CNC3)cc2c1OCC2)C(=O)O | 2470 | – |
| CCCCCCCC(=O)N[C@@H](CO)C(=O)N[C@H]1CSSC[C@@H]2NC(=O)[C@H]([C@@H](C)O)NC(=O)[C@H](CCCNC(=N)N)NC(=O)[C@H](CCC(=O)O)NC(=O)[C@H](CC(N)=O)NC(=O)[C@H](CC(C)C)NC(=O)[C@H](CCC(=O)O)NC(=O)[C@H](CC(C)C)NC(=O)[C@H](CCC(N)=O)NC(=O)[C@H](CCCNC(=N)N)NC(=O)[C@H](C)NC(=O)[C@H](CCCCN)NC(=O)[C@H](CSSC[C@@H](C(=O)N[C@@H](CC(=O)O)C(=O)N[C@@H](CCCCN)C(=O)N3CCC[C@H]3C(=O)N[C@@H](CCCNC(=N)N)C(=O)N[C@@H](CCCNC(=N)N)C(N)=O)NC(=O)[C@H](CCCNC(=N)N)NC2=O)NC(=O)[C@H](CCCNC(=N)N)NC(=O)[C@H](CO)NC(=O)[C@H](CC(=O)O)NC(=O)[C@H]([C@@H](C)O)NC(=O)[C@H](CC(N)=O)NC(=O)[C@H](CCCCN)NC1=O (Octanoyl-SCKNTDSRCKARQLELNERTCRCDKPRR-NH2; disulfide 2-21, 9-23) | – | Kd (Neuropilin-1 [2]): 76 nM; half-life at 10 µM [3]: < 5 min |
